Data set [1] concerns the target T1, Cytochrome P450 1B1 (Homo sapiens, UniProt Q16678).
T1 sequence (Q16678 whole entry): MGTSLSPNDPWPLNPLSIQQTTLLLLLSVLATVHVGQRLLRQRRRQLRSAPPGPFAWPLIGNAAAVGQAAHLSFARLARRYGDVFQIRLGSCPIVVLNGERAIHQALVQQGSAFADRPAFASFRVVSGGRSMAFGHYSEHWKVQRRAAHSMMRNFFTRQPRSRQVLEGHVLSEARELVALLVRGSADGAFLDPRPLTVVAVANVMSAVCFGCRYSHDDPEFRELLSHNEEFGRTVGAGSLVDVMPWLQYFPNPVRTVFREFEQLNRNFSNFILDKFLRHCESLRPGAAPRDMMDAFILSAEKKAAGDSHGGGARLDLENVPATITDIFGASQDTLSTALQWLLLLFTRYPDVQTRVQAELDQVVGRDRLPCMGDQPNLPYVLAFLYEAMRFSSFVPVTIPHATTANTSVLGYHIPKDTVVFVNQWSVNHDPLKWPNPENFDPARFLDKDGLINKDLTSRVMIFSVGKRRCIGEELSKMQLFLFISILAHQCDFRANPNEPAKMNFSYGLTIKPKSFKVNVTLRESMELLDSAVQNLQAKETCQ
Kind of data set: Inhibition of human CYP1B1 assessed as reduction in 7-ethoxyresorufin O-deethylation activity by fluorescence based EROD assay. In outline: (§1)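 Recombinant human CYP1B1, 1A1 and 1A2 in a standard EROD assay. NADPH regeneration system: 1.3 mM NADP+, 3.3 mM G-6-P, 0.5 U/mL G6-PD. Incubation time 35 min for CYP1B1, 15 min for 1A1 and 50 min for 1A2. IC50 by Probit analysis; selectivity taken as the ratio of IC50 values.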

The next data set deals with T2, Cytochrome P450 1A1 (Homo sapiens, UniProt P04798).
T2 sequence (P04798 whole entry): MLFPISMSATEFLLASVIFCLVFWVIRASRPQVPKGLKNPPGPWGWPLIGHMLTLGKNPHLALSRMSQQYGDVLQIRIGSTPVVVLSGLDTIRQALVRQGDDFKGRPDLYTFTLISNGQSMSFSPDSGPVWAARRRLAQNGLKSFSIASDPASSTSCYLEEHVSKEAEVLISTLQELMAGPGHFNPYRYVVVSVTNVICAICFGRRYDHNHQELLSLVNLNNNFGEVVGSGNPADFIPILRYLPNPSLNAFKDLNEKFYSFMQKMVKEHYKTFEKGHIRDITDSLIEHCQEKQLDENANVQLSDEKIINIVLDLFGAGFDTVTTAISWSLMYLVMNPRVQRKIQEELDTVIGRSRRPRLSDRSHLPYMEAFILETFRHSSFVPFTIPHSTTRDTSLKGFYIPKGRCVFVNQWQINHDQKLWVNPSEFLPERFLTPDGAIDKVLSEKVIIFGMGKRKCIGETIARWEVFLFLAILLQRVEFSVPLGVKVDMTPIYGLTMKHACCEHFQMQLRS
In words: Inhibition of human CYP1A1 assessed as reduction in 7-ethoxyresorufin O-deethylation activity by fluorescence based EROD assay. The class given is ADME. In outline: (§2)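 Recombinant human CYP1B1, 1A1 and 1A2 in a standard EROD assay. 7-Ethoxyresorufin fixed at 150 nM. NADPH regeneration system: 1.3 mM NADP+, 3.3 mM G-6-P, 0.5 U/mL G6-PD. Incubation time 35 min for CYP1B1, 15 min for 1A1 and 50 min for 1A2. Resorufin fluorescence read at ex 545 / em 590 nm. IC50 by Probit analysis; selectivity taken as the ratio of IC50 values.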

In the next data set the target is T3, Cytochrome P450 1A2 (Homo sapiens, UniProt P05177).
T3 sequence (P05177 whole entry): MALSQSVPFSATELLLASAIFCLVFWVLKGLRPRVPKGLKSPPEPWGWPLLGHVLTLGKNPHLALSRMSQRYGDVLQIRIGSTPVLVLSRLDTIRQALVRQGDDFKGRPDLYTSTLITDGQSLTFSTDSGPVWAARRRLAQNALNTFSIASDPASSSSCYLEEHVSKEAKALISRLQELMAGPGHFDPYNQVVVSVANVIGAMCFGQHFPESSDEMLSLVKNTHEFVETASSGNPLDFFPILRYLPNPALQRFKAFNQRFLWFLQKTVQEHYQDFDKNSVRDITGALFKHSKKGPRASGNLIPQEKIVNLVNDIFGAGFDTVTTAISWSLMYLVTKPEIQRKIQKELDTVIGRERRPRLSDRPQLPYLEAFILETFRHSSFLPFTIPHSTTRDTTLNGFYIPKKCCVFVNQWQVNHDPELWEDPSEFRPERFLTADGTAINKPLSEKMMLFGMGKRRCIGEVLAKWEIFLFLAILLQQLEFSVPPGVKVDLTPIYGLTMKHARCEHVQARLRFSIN
In words: Inhibition of human CYP1A2 assessed as reduction in 7-ethoxyresorufin O-deethylation activity by fluorescence based EROD assay. The class given is ADME. In a few lines:
as §1

For data set [2], the species on record is Homo sapiens. Kind of data set: Selectivity index, ratio of IC50 for human CYP1A1 to IC50 for human CYP1B1. In a few lines:
as §2

Data set [3] is filed under the species Homo sapiens. Kind of data set: Selectivity index, ratio of IC50 for human CYP1A2 to IC50 for human CYP1B1. In a few lines: as §2
The target in data set [4] is T1, Cytochrome P450 1B1. Kind of data set: Potency index, ratio of IC50 for ANF to IC50 for compound against human CYP1B1 assessed as reduction in 7-ethoxyresorufin O-deethylation activity by fluorescence based EROD assay. The settings on record: read-out: Ratio IC50. In a few lines: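 Recombinant human CYP1B1 EROD assay with 150 nM 7-ethoxyresorufin. NADPH regeneration system (1.3 mM NADP+, 3.3 mM G-6-P, 0.5 U/mL G6-PD) replaced NADPH. Incubated 35 min; resorufin fluorescence read at ex 545/em 590 nm. IC50 by Probit analysis. ANF was the positive control in the same assay, and the index divides its IC50 by the compound's IC50.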

The subject of data set [5] is MCF7. In words: Cytotoxicity against human MCF7 cells over-expressing CYP1B1 after 48 hrs by MTT assay. The settings on record: MCF7, 48 h. The class given is functional, cell-based. In a few lines: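 CYP1B1-expressing MCF-7 (MCF-7/1B1) made by exposing parental cells to 10 nM TCDD for 96 h, with daily renewal of medium containing fresh 10 nM TCDD. Standard MTT assay, 48 h exposure to docetaxel alone or combined with a CYP1B1 inhibitor (5 or 10 μM). Wells with inhibitor alone (10 μM) served as negative control. Five concentrations, four replicate wells each, three plates.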

Data set [6] relates to MCF7. In words: Cytotoxicity against human MCF7 cells after 48 hrs by MTT assay. The class given is functional, cell-based. The settings on record: MCF7, 48 h. In a few lines: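 MCF-7 cells grown in RPMI-1640 with 10% FBS at 37 °C, 5% CO2 and subcultured every 3 days at 1:5. Standard MTT assay with a 48 h exposure to freshly prepared docetaxel. Five concentrations per plate, four replicate wells each, three replicate plates. Viability is percent surviving cells relative to control. IC50 is the average of three parallel experiments.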
(Tetrazolium dyes change colour on reduction, which living cells bring about.)

For data set [7], the system named is MCF7. Kind of data set: Resistance index, ratio of IC50 for human MCF7 cells over-expressing CYP1B1 to IC50 for human MCF7 cells. The class given is functional.

This is an account of results in ChEMBL document CHEMBL3421595, “Design and Synthesis of New α-Naphthoflavones as Cytochrome P450 (CYP) 1B1 Inhibitors To Overcome Docetaxel-Resistance Associated with CYP1B1 Overexpression” (J Med Chem, 2015).

For `COc1ccc(OC)c2c1c(OC)cc1c(=O)cc(-c3ccccc3)oc12`, the IC50 – broadly, the midpoint of a concentration-inhibition curve – at Cytochrome P450 1B1 [1] was found to be 0.2 nM; on Cytochrome P450 1A1, 4.8 nM; on Cytochrome P450 1A2, 16.1 nM. Also, the values for the Ratio IC50 in the data set filed under Homo sapiens [2] and in the data set listed under Homo sapiens [3] were 24 and 81, respectively. Further, the selectivity ratio on Cytochrome P450 1B1 [4] came to 6.
Consider `COc1ccc(OC)c2c1c(OC)cc1c(=O)cc(-c3ccc(OCc4ccccc4)cc3)oc12`, for which the IC50 at Cytochrome P450 1B1 [1] amounted to 771 nM; at Cytochrome P450 1A1, 67.8 nM; at Cytochrome P450 1A2 it was 43 nM. For the same compound, the Ratio IC50 in the data set filed under Homo sapiens [2] came out at 0.09; in the data set listed under Homo sapiens [3] it was 0.06.
On the same counts, the results for `COc1ccc(OC)c2c1c(OC)cc1c(=O)c(OCCCCOC(=O)CN)c(-c3cccc(F)c3)oc12` are 37 nM, 70.2 nM, 122 nM, 1.9 and 3.3.
With `CC(=O)O[C@@]12CO[C@@H]1C[C@H](O)[C@@]1(C)C(=O)[C@H](O)C3=C(C)[C@@H](OC(=O)[C@H](O)[C@@H](NC(=O)OC(C)(C)C)c4ccccc4)C[C@@](O)([C@@H](OC(=O)c4ccccc4)[C@H]21)C3(C)C.O.O.O` [DOCETAXEL], the values for the IC50 in the data set on MCF7 [5] and in the data set with MCF7 [6] were 140000 nM and 27600 nM, respectively. Besides, in the data set on MCF7 [7], the “Ratio IC50” value was found to be 5.
